Test results reported in ChEMBL document CHEMBL1145212, “Fluorinated diaryl sulfides as serotonin transporter ligands: synthesis, structure-activity relationship study, and in vivo evaluation of fluorine-18-labeled compounds as PET imaging agents” (J Med Chem, 2005).

Key:
[1] = test system: Rattus norvegicus; assay: Biodistribution of [18F]AFA in rat hypothalamus at 30 min postinjection in vivo; format: ADME, organism-based; settings: 0.5 h
In short: (§1)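 Male Sprague-Dawley rats, three per time point, received the F-18 radioligand in saline (~20 µCi per rat at injection) by tail vein. Under CO2 anesthesia they were decapitated at 10, 30, 60, 90 or 120 min. Blood and dissected brain regions were weighed and gamma counted. Activity was decay-corrected, and injected dose was corrected for tail residual activity. Uptake was expressed as %ID/g versus injectate standards, mean ± SD.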

[2] = test system: Rattus norvegicus; assay: Biodistribution of [18F]AFA in rat hippocampus at 10 min postinjection in vivo; format: ADME, organism-based; in short: as §1
[3] = test system: Rattus norvegicus; assay: Biodistribution of [18F]AFA in rat blood at 60 min postinjection in vivo; format: ADME, organism-based; settings: 1 h; in short: as §1
[4] = test system: Rattus norvegicus; assay: Biodistribution of [18F]AFA in rat striatum at 10 min postinjection in vivo; format: ADME, organism-based; in short: as §1
[5] = test system: Rattus norvegicus; assay: Biodistribution of [18F]AFA in rat striatum at 90 min postinjection in vivo; format: ADME, organism-based; settings: 1.5 h
In short: (§2)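 Male Sprague-Dawley rats, three per group, received ~20 µCi of the F-18 radioligand in saline by tail-vein injection. Rats were anesthetized with CO2 and decapitated at 10, 30, 60, 90 or 120 min. Blood and brain regions were weighed and gamma-counted. %ID/g was decay- and tail-residual-corrected against F-18 standards made from the injectate and reported as mean ± SD.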

[6] = test system: Rattus norvegicus; assay: Biodistribution of [18F]AFA in rat thalamus at 10 min postinjection in vivo; format: ADME, organism-based; in short: as §2
[7] = test system: Rattus norvegicus; assay: Biodistribution of [18F]AFA in rat hippocampus at 90 min postinjection in vivo; format: ADME, organism-based; settings: 1.5 h; in short: as §1
[8] = test system: Rattus norvegicus; assay: Biodistribution of [18F]AFA in rat blood at 10 min postinjection in vivo; format: ADME, organism-based; in short: as §1
[9] = species on record: Rattus norvegicus; assay: Specific binding of [18F]AFA in hypothalamus of rat pretreated with compound 7c; n=3; format: functional
[10] = test system: Rattus norvegicus; assay: Biodistribution of [18F]AFA in rat frontal cortex at 120 min postinjection in vivo; format: ADME, organism-based; settings: 2 h; in short: as §1
[11] = test system: Rattus norvegicus; assay: Biodistribution of [18F]AFA in rat frontal cortex at 10 min postinjection in vivo; format: ADME, organism-based; in short: as §1
[12] = test system: Rattus norvegicus; assay: Biodistribution of [18F]AFA in rat striatum 60 min postinjection in vivo; format: ADME, organism-based; settings: 1 h; in short: as §1
[13] = test system: Rattus norvegicus; assay: Biodistribution of [18F]AFA in rat blood at 120 min postinjection in vivo; format: ADME, organism-based; settings: 2 h; in short: as §1
[14] = test system: Rattus norvegicus; assay: Biodistribution of [18F]AFA in rat frontal cortex at 60 min postinjection in vivo; format: ADME, organism-based; settings: 1 h; in short: as §1
[15] = species on record: Rattus norvegicus; assay: Specific binding of [18F]AFA in frontal cortex of rat pretreated with compound 7c; n=3; format: functional
[16] = test system: Rattus norvegicus; assay: Biodistribution of [18F]AFA in rat cerebellum at 90 min postinjection in vivo; format: ADME, organism-based; settings: 1.5 h; in short: as §1
[17] = test system: Rattus norvegicus; assay: Biodistribution of [18F]AFA in rat hypothalamus at 120 min postinjection in vivo; format: ADME, organism-based; settings: 2 h; in short: as §1
[18] = test system: Rattus norvegicus; assay: Biodistribution of [18F]AFA in rat striatum at 30 min postinjection in vivo; format: ADME, organism-based; settings: 0.5 h; in short: as §1
[19] = species on record: Rattus norvegicus; assay: Specific binding of [18F]AFA in hippocampus of rat pretreated with compound 7c; n=3; format: functional
[20] = test system: Rattus norvegicus; assay: Biodistribution of [18F]AFA in rat cerebellum at 30 min postinjection in vivo; format: ADME, organism-based; settings: 0.5 h; in short: as §1
[21] = test system: Rattus norvegicus; assay: Biodistribution of [18F]AFA in rat hippocampus at 120 min postinjection in vivo; format: ADME, organism-based; settings: 2 h; in short: as §1
[22] = test system: Rattus norvegicus; assay: Biodistribution of [18F]AFA in rat thalamus at 60 min postinjection in vivo; format: ADME, organism-based; settings: 1 h; in short: as §2
[23] = test system: Rattus norvegicus; assay: Biodistribution of [18F]-AFA in rat hypothalamus at 60 min postinjection in vivo; format: ADME, organism-based; settings: 1 h; in short: as §1
[24] = test system: Rattus norvegicus; assay: Biodistribution of [18F]AFA in rat frontal cortex at 90 min postinjection in vivo; format: ADME, organism-based; settings: 1.5 h; in short: as §1
[25] = test system: Rattus norvegicus; assay: Biodistribution of [18F]-AFA in rat thalamus at 120 min postinjection in vivo; format: ADME, organism-based; settings: 2 h; in short: as §1
[26] = test system: Rattus norvegicus; assay: Biodistribution of [18F]AFA in rat thalamus at 30 min postinjection in vivo; format: ADME, organism-based; settings: 0.5 h; in short: as §2
[27] = species on record: Rattus norvegicus; assay: Specific binding of [18F]AFA in striatum of rat pretreated with compound 7c; n=3; format: functional
[28] = test system: Rattus norvegicus; assay: Biodistribution of [18F]AFA in rat frontal cortex at 30 min postinjection in vivo; format: ADME, organism-based; settings: 0.5 h; in short: as §1
[29] = test system: Rattus norvegicus; assay: Biodistribution of [18F]AFA in rat thalamus at 90 min postinjection in vivo; format: ADME, organism-based; settings: 1.5 h; in short: as §2
[30] = test system: Rattus norvegicus; assay: Biodistribution of [18F]AFA in rat blood at 90 min postinjection in vivo; format: ADME, organism-based; settings: 1.5 h; in short: as §1
[31] = test system: Rattus norvegicus; assay: Biodistribution of [18F]AFA in rat hypothalamus at 10 min postinjection in vivo; format: ADME, organism-based; in short: as §1
[32] = test system: Rattus norvegicus; assay: Biodistribution of [18F]AFA in rat hippocampus at 60 min postinjection in vivo; format: ADME, organism-based; settings: 1 h; in short: as §1
[33] = test system: Rattus norvegicus; assay: Biodistribution of [18F]AFA in rat cerebellum at 120 min postinjection in vivo; format: ADME, organism-based; settings: 2 h; in short: as §1
[34] = test system: Rattus norvegicus; assay: Biodistribution of [18F]AFA in rat blood at 30 min postinjection in vivo; format: ADME, organism-based; settings: 0.5 h; in short: as §1
[35] = test system: Rattus norvegicus; assay: Biodistribution of [18F]AFA in rat cerebellum at 10 min postinjection in vivo; format: ADME, organism-based; in short: as §1
[36] = test system: Rattus norvegicus; assay: Biodistribution of [18F]AFA in rat striatum at 120 min postinjection in vivo; format: ADME, organism-based; settings: 2 h; in short: as §1
[37] = test system: Rattus norvegicus; assay: Biodistribution of [18F]AFA in rat hypothalamus at 90 min postinjection in vivo; format: ADME, organism-based; settings: 1.5 h; in short: as §1
[38] = test system: Rattus norvegicus; assay: Biodistribution of [18F]AFA in rat cerebellum at 60 min postinjection in vivo; format: ADME, organism-based; settings: 1 h; in short: as §1
[39] = species on record: Rattus norvegicus; assay: Specific binding of [18F]AFA in thalamus of rat pretreated with compound 7c; n=3; format: functional
[40] = test system: Rattus norvegicus; assay: Biodistribution of [18F]AFA in rat hippocampus at 30 min postinjection in vivo; format: ADME, organism-based; settings: 0.5 h; in short: as §1

CN(C)Cc1ccccc1Sc1ccc([18F])cc1N
Biodistribution [1]: 0.66 %ID/g | Biodistribution [2]: 0.54 %ID/g | Biodistribution [3]: 0.08 %ID/g | Biodistribution [4]: 0.65 %ID/g | Biodistribution [5]: 0.19 %ID/g | Biodistribution [6]: 0.72 %ID/g | Biodistribution [7]: 0.18 %ID/g | Biodistribution [8]: 0.27 %ID/g | Specific binding [9]: 0.62 %ID/g | Biodistribution [10]: 0.11 %ID/g | Biodistribution [11]: 0.81 %ID/g | Biodistribution [12]: 0.26 %ID/g | Biodistribution [13]: 0.07 %ID/g | Biodistribution [14]: 0.28 %ID/g | Specific binding [15]: 0.53 %ID/g | Biodistribution [16]: 0.04 %ID/g | Biodistribution [17]: 0.17 %ID/g | Biodistribution [18]: 0.58 %ID/g | Specific binding [19]: 0.55 %ID/g | Biodistribution [20]: 0.2 %ID/g | Biodistribution [21]: 0.1 %ID/g | Biodistribution [22]: 0.34 %ID/g | Biodistribution [23]: 0.38 %ID/g | Biodistribution [24]: 0.2 %ID/g | Biodistribution [25]: 0.16 %ID/g | Biodistribution [26]: 0.69 %ID/g | Specific binding [27]: 0.37 %ID/g | Biodistribution [28]: 0.65 %ID/g | Biodistribution [29]: 0.23 %ID/g | Biodistribution [30]: 0.08 %ID/g | Biodistribution [31]: 0.73 %ID/g | Biodistribution [32]: 0.23 %ID/g | Biodistribution [33]: 0.04 %ID/g | Biodistribution [34]: 0.16 %ID/g | Biodistribution [35]: 0.38 %ID/g | Biodistribution [36]: 0.11 %ID/g | Biodistribution [37]: 0.3 %ID/g | Biodistribution [38]: 0.07 %ID/g | Specific binding [39]: 0.81 %ID/g | Biodistribution [40]: 0.48 %ID/g
